In the library only some 2.9% were active in any assay of this set; here they are far more common.
Calb FLC – C. albicans growth modulation with fluconazole | C. albicans CaCi-2 (fluconazole-resistant clinical isolate) + fluconazole, Alamar Blue growth, 48 h | growth inhibition, % (concentration not given with the values) | 300,000 tested, 0.57% active;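 active means growth inhibition above about 58% in most replicates, limit read from the data, passing the limit was not always enough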;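 further: all wells also contain fluconazole at 8 µg/ml as a sub-toxic cotreatment; 0% = median of DMSO wells and 100% = median of geldanamycin control wells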
MC4R antag cAMP – human MC4R antagonism in cAMP assay; 360,000 tested, 0.48% active; AID 540295; MC4R-expressing cells, MTII-stimulated cAMP, LANCE TR-FRET; P32245; inhibition, % at 6.5 µM;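 active means inhibition above its plate's cutoff, the mean of tested wells on that plate plus 3 SD, cut at about 29% in these data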;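 further: 0% = Melanotan II alone and 100% = Melanotan II plus saturating MCL0020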
Target sequence (P32245 whole entry, looked up): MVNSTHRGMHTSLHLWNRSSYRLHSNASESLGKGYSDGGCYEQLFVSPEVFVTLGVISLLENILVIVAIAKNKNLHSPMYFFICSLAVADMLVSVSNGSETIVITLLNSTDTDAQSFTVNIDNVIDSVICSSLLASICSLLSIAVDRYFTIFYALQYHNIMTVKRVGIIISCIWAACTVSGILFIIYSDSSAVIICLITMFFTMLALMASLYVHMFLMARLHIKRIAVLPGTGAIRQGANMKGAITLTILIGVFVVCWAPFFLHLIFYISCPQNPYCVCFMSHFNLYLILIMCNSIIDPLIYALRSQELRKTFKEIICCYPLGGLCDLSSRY
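Test system: U2OS cells stably expressing human melanocortin 4 receptor (MC4R); also added: Melanotan II challenge; compound: 6.5 µM single dose; timing: 30-min compound preincubation, 1-h Melanotan II challenge, 1-h detection, room temperature; signal: Eu-cAMP/anti-cAMP TR-FRET, emission 671 nm; repeats: one well per compound, no replicates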
TAG inh – triacylglycerol accumulation inhibition; H9c2 cells, Nile Red lipid (TAG) fluorescence; cells loaded with 200 µM oleic acid; 230,000 tested, 0.66% active; inhibition, % at 12.5 µM;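 active means pattern-corrected inhibition of lipid staining of at least 50% with the nuclear-stain viability signal not falling by more than 50%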;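 further: 0% = DMSO wells and 100% = triacsin C control wells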
MC4R ag barr – agonists of human melanocortin 4 receptor (MC4R) beta-arrestin. P32245. U2OS MC4R beta-arrestin complementation, luminescence; percent of melanotan II response, DMSO zero. activation, % at 8.9 µM. 360,000 tested, 0.98% active. AID 540308;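 active means activation above a per-plate cutoff, the mean activation of sample wells on that plate plus 3 SD, cut at about 8% in these data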
Efflux pump inh – antifungal efflux pump inhibition, Nile Red retention; S. cerevisiae Candida pump triplex; inhibition, % at 10 µM; 330,000 tested, 0.44% active; AID 485275;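 active means plate passing quality check with inhibition over a set limit, or well fluorescence over plate mean plus 4 SD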;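 further: Nile Red retained in pooled yeast measured as flow cytometry median fluorescence; 0% = buffer negative control and 100% = Enniatin B positive control; higher means more Nile Red kept so more efflux inhibition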
GalR3 antagonist – blocks the human galanin receptor 3; HEK293 GalR3-CNG cAMP membrane potential fluorescence; galR3 body fused to GalR1 C-terminus; inhibition, % at 3 µM; 360,000 tested, 0.44% active; AID 651719;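 active means inhibition above the screen-wide average plus 3 SD, cut at about 13% in these data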;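 further: forskolin and galanin both at EC90 stimulate the cells; cAMP rise reported by CNG channel membrane potential dye signal; 0% = forskolin plus galanin with DMSO and 100% = forskolin alone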
Target sequence (O60755 1-299 limits assumed): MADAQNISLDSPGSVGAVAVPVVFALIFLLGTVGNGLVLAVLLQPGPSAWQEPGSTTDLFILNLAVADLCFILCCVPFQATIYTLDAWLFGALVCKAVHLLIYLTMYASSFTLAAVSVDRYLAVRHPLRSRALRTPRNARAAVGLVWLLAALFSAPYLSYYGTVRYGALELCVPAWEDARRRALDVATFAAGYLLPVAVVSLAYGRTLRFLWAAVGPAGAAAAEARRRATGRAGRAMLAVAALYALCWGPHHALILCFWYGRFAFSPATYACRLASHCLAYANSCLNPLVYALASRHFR
H9c2 TAG conf – triacylglycerol accumulation inhibition, confirmation; shares compounds with TAG inh; inhibition, % at 12.5 µM; H9c2 lipid accumulation, Nile Red fluorescence; cells loaded with 200 µM oleic acid; 990 tested, 71% active;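 active means mean inhibition across replicates of 40% or more; inactive means mean inhibition below 40%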;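 further: plate controls were DMSO only wells for no effect and Triacsin C treated wells for full effect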
Starred values were filed as active, the others as inactive; ? = inconclusive; / = not tested or not shown.

SMILES	Calb FLC	MC4R antag cAMP	TAG inh	MC4R ag barr	Efflux pump inh	GalR3 antagonist	H9c2 TAG conf
COCCCn1c(SCC(=O)Nc2nc3ccccc3s2)nnc1-c1ccoc1C	-7.5	2.5	50.7*	-2.7	-0.2	-1.1	34.2
Cc1ccc(NC(=O)COC(=O)c2ccc3c(c2)NC(=O)C2CCCN32)cc1 (stereo not given)	-4.5	1.4	66.4*	-1.7	0.1	-5.6	22.1
CS(=O)(=O)c1ccc(C(=O)OCC(=O)N2CCOCC2)cc1[N+](=O)[O-]	/	14.4	61.7*	-2.0	/	-6.7	59.2*
Cc1ccc(S(=O)(=O)N(C)c2ccc3c(c2)C(=O)c2ccccc2-3)cc1	/	/	/	/	/	-8.2	/
CC1CCN(c2cc(N3CCC(C)CC3)c([N+](=O)[O-])cc2/C=C(\C#N)c2nn(-c3ccccc3)c(N)c2C#N)CC1	-4.4	5.1	52.4*	-3.0	0.2	2.9	49.4*
CCN1C(=O)[C@H]2[C@@H](c3ccc(-c4ccc(OC)cc4)c(OC)c3)N[C@@](CC(C)C)(C(=O)OC)[C@H]2C1=O	/	2.6	23.0	-0.8	0.2	-0.6	/
CCCCOc1ccc(NC(=O)C(=O)NCCC2=CCCCC2)cc1	7.6	6.9	63.7*	1.4	0.1	-3.4	8.4
COC(=O)C1(C)CCCC2(C)c3cc(OC)ccc3C(=O)C(Br)C12 (stereo not given)	/	-2.0	23.8	0.8	/	-4.4	/
COC(=O)[C@]1(Cc2ccccc2)N[C@H](c2ccc(-c3cccc(Cl)c3)c(OC)c2)[C@@H]2C(=O)N(C)C(=O)[C@@H]21	/	13.7	55.1*	2.0	/	-8.2	44.7*
CC(=O)Nc1cccc(-c2ccnc3c2CC(C)(C(=O)NCc2ccc(N(C)C)cc2)O3)c1 (stereo not given)	/	-16.6	57.4*	-1.0	/	-3.7	54.0*
COC(=O)C1=C(C)N(Cc2ccc(C(F)(F)F)cc2)C(=NCc2ccc3c(c2)OCO3)NC1c1cccc(Cl)c1 (stereo not given)	/	/	/	/	/	-3.3	/
COc1cc2c(cc1OC)CN(C(=S)Nc1ccccc1Cl)CC2	-9.0	3.9	61.9*	0.5	-0.1	-1.4	6.1
Cc1ccc(S(=O)(=O)N2C[C@@H](C)[C@]3(C2)[C@H](O)[C@H](OC(=O)NCc2ccccc2F)C[C@H]2C(=O)N(c4ccccc4)C(=O)[C@H]23)cc1	/	10.9	-2.0	-1.3	/	-2.8	/
CCO[C@@H]1OC(C(=O)N2CCN(Cc3ccc4c(c3)OCO4)CC2)=C[C@H](C)[C@H]1CCCO	-5.7	2.0	53.0*	0.5	0.0	-5.3	-5.0
CCOC(=O)CNC(c1ccccc1)c1cc(Br)ccc1NC(=O)OCC (stereo not given)	-2.3	1.4	-4.0	2.2	0.1	-8.9	/
C[C@@H]1C=CCCO[C@]12C(=O)N(Cc1ccc(F)cc1)c1cccc(Br)c12	/	/	/	/	/	-8.7	/
CC(C)(C)C(C(=O)NCc1ccccc1)N1CCN(C(=O)C2CCCO2)CC1 (stereo not given)	/	/	/	/	/	3.3	/
COc1ccc(S(=O)(=O)N2CCCCC2c2cc(C(=O)Nc3ccc(OC)cc3C)no2)cc1 (stereo not given)	/	-2.5	104.4	0.2	/	-7.8	/
Cc1csc(N=Nc2ccc(N(C)C)cc2)[n+]1[O-]	/	-59.3	21.2	-8.1	/	-0.1	/
NC(=S)NCc1cccnc1	-8.0	0.4	/	-2.0	-0.1	-5.0	/
COc1ccccc1NC(=O)Nc1nc(C(N)C2CCCCC2)cs1 (stereo not given)	/	2.6	51.9*	-0.3	/	-5.6	33.1
CC(C)(C)OC(=O)N(CCc1ccccc1)Cc1ccccc1OCc1cccc(NC(=O)/C=C/c2ccccc2)c1	/	6.5	53.1*	1.5	/	-6.1	43.2*
CCn1ncc(/C=N/N=C2\CCC3C4CCc5cc(O)ccc5C4CCC23C)c1C (stereo not given)	?	6.7	52.2*	0.7	-0.1	3.0	47.9*
OC1CC2CCC(C1)N2CCCN1c2ccccc2Sc2ccc(Cl)cc21 (stereo not given)	/	2.2	103.7*	-1.9	/	-10.3	78.6*
CCC(=O)Nc1nc2nc(-c3ccccc3)cc(-c3ccccc3)n2n1	3.8	3.3	41.1	-1.6	0.0	-2.5	/
SMILES	Calb FLC	MC4R antag cAMP	TAG inh	MC4R ag barr	Efflux pump inh	GalR3 antagonist	H9c2 TAG conf
COc1cc(NC(=O)C2(C)CCN2C(C)C)cc(OC)c1OC (stereo not given)	/	2.7	-2.2	0.6	/	-6.7	/
C=CCN1C(=O)c2n[nH]c(COC)c2C1c1ccc(Br)cc1 (stereo not given)	/	/	/	/	/	-8.2	/
COc1ccccc1CNC(=O)CN1C(=O)NC(c2ccccc2)(c2ccc(C)c(C)c2)C1=O (stereo not given)	/	15.9	53.5*	-0.2	/	-7.1	35.9
N#CC(C#N)=c1ccc2c(c1)N1C(c3ccccc3)=CC(c3ccccc3)C3CCCCC31N=2 (stereo not given)	15.4	-5.1	88.6*	2.2	-0.1	-2.6	119.5*
Cc1ccc(/C=N/NC(=O)Cc2c[nH]c3ccccc23)c(C)c1	5.9	0.9	54.4*	1.8	-0.1	-3.8	44.4*
c1ccc(N2CCN(Cc3ccnc4ccccc34)CC2)cc1	12.3	-10.5	/	-0.7	-0.1	-11.1	/
O=C(Nc1ccc(F)cc1)c1cnc(-c2ccccc2)nc1-c1ccccc1	6.3	12.1	/	7.9	0.0	-5.3	/
OCC1(Cc2ccccc2F)CCCN(CCc2ccccc2)C1 (stereo not given)	4.3	9.3	/	0.1	-0.2	-2.1	/
COc1ccc2cc3cc(C(=O)NCC4COc5ccccc5O4)oc3nc2c1 (stereo not given)	-2.5	3.7	56.9*	7.6	0.0	-3.5	32.9
O=C(CCNC(=O)c1ccc([N+](=O)[O-])cc1)Nc1nccs1	-0.2	20.1	14.4	2.7	0.4	-5.4	/
CC(=O)N1C[C@@H](CN2C(=O)CCC2=O)[C@@H]2C[C@H]1c1ccccc1N2C	/	/	/	/	/	-4.2	/
COc1cccc(/C=C/C(=C2\C(=O)N(c3ccccc3)N=C2C)c2ccc(Br)cc2)c1OC	/	5.8	79.2*	0.7	/	5.7	97.2*
O=C1C2CCCN2C(=O)N1CCN1CCN(c2cccc(C(F)(F)F)c2)CC1 (stereo not given)	/	13.5	-4.8	1.6	/	-6.7	/
Cc1ccc(Oc2ccc(S(=O)(=O)N3CCOCC3)cc2C(N)=O)c(-n2nc3ccccc3n2)c1	9.0	-14.1	50.0*	-0.2	0.0	-2.6	46.1*
